Ki data for 6 compounds are collected here from PMC7496240 (Chemmedchem, 2020).

SMILES strings stand for the structures.

The experiment concerns the target T1, murine ovastacin (Mus musculus, UniProt Q6HA09).
T1 sequence (Q6HA09 86-435 limits assumed): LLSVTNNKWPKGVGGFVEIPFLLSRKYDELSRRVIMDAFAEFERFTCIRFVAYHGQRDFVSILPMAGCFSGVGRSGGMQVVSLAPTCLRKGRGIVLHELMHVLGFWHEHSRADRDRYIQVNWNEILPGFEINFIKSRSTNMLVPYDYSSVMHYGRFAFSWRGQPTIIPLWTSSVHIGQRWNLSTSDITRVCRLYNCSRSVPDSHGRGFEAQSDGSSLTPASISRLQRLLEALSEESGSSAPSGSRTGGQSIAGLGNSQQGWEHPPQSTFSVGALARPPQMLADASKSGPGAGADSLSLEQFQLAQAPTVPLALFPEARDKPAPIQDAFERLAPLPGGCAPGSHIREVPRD
As to the kind of experiment: fluorogenic enzyme activity assay, inhibition of murine ovastacin. The class given is biochemical. An outline of the steps:
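Recombinant mouse ovastacin was activated with human plasmin (30 min, 10:1 molar ratio). Active enzyme was 1 nM, set by titration with murine fetuin-B. Buffer: 150 mM NaCl, 50 mM Tris·HCl pH 7.4, 0.01% Brij-35, at 37 °C; inhibitors were in DMSO. Reactions started with 25 μM Edans/Dabcyl peptide substrate (final DMSO 1.4%). Initial rates were read ≥1000 s, then proteinase K gave full-turnover calibration. Apparent Ki came from the Morrison equation; two independent experiments, in triplicate.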
In turn, `O=C(CCN(Cc1ccc2c(c1)OCO2)Cc1ccc(Cl)c(O)c1F)NO` [Compound 13] returned a Ki of 0.68 ± 0.02 µM.

`O=C(CCN(Cc1ccc2c(c1)OCO2)Cc1ccc(Cl)cc1F)NO` [Compound 14] showed an inhibitory constant (Ki) of 1.96 ± 0.08 µM.

For the compound `O=C(CCN(Cc1ccc(Cl)cc1F)Cc1ccc(Cl)c(O)c1F)NO` [Compound 12], the Ki is 0.75 ± 0.04 µM.

For `O=C(CCN(Cc1ccncc1)Cc1ccc2c(c1)OCO2)NO` [Compound 17], affinity was put at a Ki of 7.58 ± 0.36 µM.

`O=C(CCN(Cc1ccncc1)Cc1ccc(Cl)c(O)c1F)NO` [Compound 18] came in with a Ki of 8.18 ± 0.29 µM.

For `O=C(CCN(Cc1cccnc1)Cc1ccc2c(c1)OCO2)NO` [Compound 15], the affinity, expressed as Ki, was 8.12 ± 0.34 µM.

One may read the Ki as a dissociation constant, usually derived from enzyme kinetics or from competition with a known ligand. A low value points to higher affinity.
